Screens: PubChem BioAssay, several laboratories
Yeast life ext: yeast lifespan extension. S. cerevisiae growth with nicotinamide, OD615; deaD strain in restrictive glucose medium. AID 775. inhibition of the nicotinamide effect, % at 10 µM. hit rate 0.68% among 130,000;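 active means inhibition above a set limit, placed 3 SD over the median of all compounds, cut at about 26% in these data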
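Buffer or medium: CSMM-D glucose medium, restrictive; test system: modified budding yeast, DeaD strain; compound: single dose 10 µM compound, 0.25% DMSO; schedule: culture preincubation 4 h, compound exposure 48 h, both 30 °C; detection: optical density (absorbance) at 615 nm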
RAM network inh: inhibitors of the yeast RAM network | AID 868 | hit rate 1.8% among 190,000 | S. cerevisiae dse1pr::URA3 reporter, 5-FOA growth OD615, 2 d; analog-sensitive cbk1-as2 kinase mutant strain | inhibition, % at 50 µM;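 active means inhibition above a set limit, 3 SD over mean compound inhibition, cut at about 8.4% in these data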;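 further: inhibition rescues growth on 5-FOA so higher OD means more RAM inhibition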
KCC2 mod: KCC2 (human) Cl- transport modulation; Q9H2X9; KCC2 cells, thallium flux FluoZin-2 fluorescence; B-score of Tl+ flux slope (higher = more flux/activation; lower = inhibition) at 10 µM; hit rate 2.2% among 190,000;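 active means thallium flux slope and its plate-corrected score both differing from the plate sample mean at a set confidence after two filtering rounds, in either direction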;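 further: slope of fluorescence scaled to starting intensity during 10 to 20 s after thallium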
Target sequence (Q9H2X9 whole entry, looked up): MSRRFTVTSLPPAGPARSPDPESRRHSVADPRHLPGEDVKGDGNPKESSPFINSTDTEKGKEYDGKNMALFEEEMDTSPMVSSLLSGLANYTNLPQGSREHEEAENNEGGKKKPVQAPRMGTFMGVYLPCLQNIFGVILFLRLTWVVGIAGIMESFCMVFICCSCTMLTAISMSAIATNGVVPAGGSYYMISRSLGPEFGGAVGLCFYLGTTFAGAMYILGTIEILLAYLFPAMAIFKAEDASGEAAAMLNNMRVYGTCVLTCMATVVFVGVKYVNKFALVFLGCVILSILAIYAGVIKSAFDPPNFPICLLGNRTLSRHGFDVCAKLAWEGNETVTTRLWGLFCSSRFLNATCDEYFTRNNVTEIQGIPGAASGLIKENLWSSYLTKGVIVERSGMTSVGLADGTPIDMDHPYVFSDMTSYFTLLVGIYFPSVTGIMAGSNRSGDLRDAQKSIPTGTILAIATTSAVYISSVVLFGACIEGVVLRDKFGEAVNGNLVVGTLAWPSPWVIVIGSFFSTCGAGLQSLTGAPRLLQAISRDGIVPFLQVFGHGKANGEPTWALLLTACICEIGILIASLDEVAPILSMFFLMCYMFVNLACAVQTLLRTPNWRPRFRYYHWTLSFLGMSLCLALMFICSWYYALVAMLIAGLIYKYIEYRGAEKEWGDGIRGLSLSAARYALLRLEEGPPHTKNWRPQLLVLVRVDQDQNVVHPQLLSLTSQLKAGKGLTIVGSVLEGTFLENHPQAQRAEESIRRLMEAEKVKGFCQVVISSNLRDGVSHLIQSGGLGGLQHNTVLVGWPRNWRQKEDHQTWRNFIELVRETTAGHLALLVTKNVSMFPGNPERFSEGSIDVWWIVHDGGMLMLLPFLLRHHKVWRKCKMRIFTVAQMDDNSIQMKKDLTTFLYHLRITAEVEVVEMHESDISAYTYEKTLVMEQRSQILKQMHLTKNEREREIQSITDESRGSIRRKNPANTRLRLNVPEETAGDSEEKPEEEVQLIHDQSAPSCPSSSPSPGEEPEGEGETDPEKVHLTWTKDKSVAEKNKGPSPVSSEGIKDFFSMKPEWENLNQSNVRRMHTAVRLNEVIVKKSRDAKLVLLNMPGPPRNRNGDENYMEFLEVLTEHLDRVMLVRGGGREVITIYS
BB579 growth dn: chemicals that inhibit yeast BB579 growth in restrictive medium (lifespan-shortening candidates); S. cerevisiae BB579 growth, OD615, 48 h; hit rate 0.51% among 140,000; inhibition, % at 10 µM;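 active means inhibition above a set limit, 3 SD over the mean compound inhibition, cut at about 44% in these data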
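Material: Saccharomyces cerevisiae DeaD strain BB579, replicative lifespan model yeast; buffer or medium: CSMM-D restrictive synthetic medium containing dextrose (glucose); compound: 10 µM single dose, DMSO 0.25%; timing: 48 h compound exposure at 30 °C after 4 h preincubation; signal: turbidity as optical density at 615 nm; benchmarks: positive control amphotericin B 10 µg/mL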
WT yeast gro inh: growth inhibition of WT yeast, mitochondrial fusion screen; mitochondrial fusion phenotypic screen, WT strain; inhibition, % at 10 µM; hit rate 2.1% among 190,000; AID 1362; in the data active means inhibition above about 58%; tested in S. cerevisiae
KCC2 sec1: KCC2 (human) modulation, secondary assay; shares compounds with KCC2 mod; HEK293-KCC2, thallium flux, FluoZin2 fluorescence; stronger effect = higher value; normalised thallium flux (F/F0 slope) at 10 µM; hit rate 15% among 3,700;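 active means thallium flux slope above the same plate's solvent-only control mean plus 3 SD; inconclusive means the two replicate wells disagree; inactive means no significant difference from solvent-only control wells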
KCC2 bumet counter: thallium flux despite bumetanide block in KCC2 cells, secondary assay 3; normalized thallium flux at 10 µM; shares compounds with KCC2 mod; AID 1714; HEK293-KCC2 + bumetanide/ouabain, thallium flux FluoZin2; stronger effect = higher value; hit rate 49% among 3,700;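 active means thallium entry rate above the same plate's blocked-transporter control wells by more than 3 SD; inconclusive means the two repeat wells disagree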;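 further: raw slope of fluorescence over initial fluorescence between 10 and 20 s after thallium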
KCC2 sec2: confirmation of human KCC2 transport modulators; HEK293-KCC2, thallium flux FluoZin2 fluorescence; actives lie on both sides; F/F0 rise rate, 10–20 s post-thallium; hit rate 23% among 3,700; AID 1715; normalized thallium flux at 10 µM; shares compounds with KCC2 mod;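 active means thallium flux slope more than 3 SD above or below the plate's solvent-only control mean, mostly below; inconclusive means the two repeat wells disagreed; inactive means no significant shift from solvent-only controls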
HEK counter1: parental HEK flux effect, counter-screen. shares compounds with KCC2 mod. HEK293 parental cells, thallium flux FluoZin2, ouabain; baseline-ratio fluorescence slope, 10–20 s after thallium. thallium flux rate (normalised fluorescence) at 10 µM. hit rate 46% among 3,700. AID 1716;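 active means thallium flux rate significantly above the same plate's solvent-only control wells, beyond their mean plus 3 SD; inconclusive means the two replicate wells gave conflicting results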
KCC2 ouabain: modulates human KCC2 on retest with ouabain; raw Tl+ flux slope (below DMSO = inhibition, above = activation) at 10 µM; shares compounds with KCC2 mod; hit rate 48% among 3,700; HEK293-KCC2, thallium flux FluoZin2 fluorescence; bidirectional: low = inhibitor, high = activator;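 active means thallium flux slope beyond 3 SD from same-plate DMSO control mean in most replicates, usually higher, sometimes lower; inconclusive means repeat tests gave conflicting results; inactive means no significant difference from controls in most replicates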;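 further: slope of initial-normalized fluorescence between seconds 10 and 20 after thallium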
HEK293 Tl flux2: parental HEK flux effect, counter-screen 2. shares compounds with KCC2 mod. HEK293 parental, thallium flux FluoZin-2 fluorescence slope. thallium flux slope at 10 µM. hit rate 33% among 3,700. AID 1718;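 active means thallium flux slope above the same plate's solvent-control mean plus 3 SD in both duplicate wells; inconclusive means duplicate wells that disagreed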;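 further: run without ouabain in cells lacking the KCC2 cotransporter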
Large screens that a line does not name were inactive (follow-up assays come after a bar, where shown). Hits are enriched below; roughly 5.5% of the tested compounds scored in any of these assays.

Cc1ccc(Nc2nc(N)nc(CSc3nnc(-c4ccncc4)o3)n2)cc1	none
O=S(=O)(c1ccccc1)N1CCN=C1SCc1ccccc1	KCC2 mod -3.6 (no result: Yeast life ext, BB579 growth dn) | KCC2 sec1 inactive | KCC2 bumet counter inconclusive | KCC2 sec2 inactive | HEK counter1 inactive | KCC2 ouabain 0.015 | HEK293 Tl flux2 inactive
COc1ccc2nc(N/C(=N/S(=O)(=O)c3cccs3)c3ccccc3Cl)sc2c1	none (no result: Yeast life ext, BB579 growth dn)
Cc1ccsc1CNC12CC3CC(CC(C3)C1)C2	none (no result: Yeast life ext, BB579 growth dn)
Cn1c(SCC(=O)c2cc(Cl)c(Cl)s2)nnc1-c1ccco1	KCC2 mod -5.3 (no result: Yeast life ext, RAM network inh, BB579 growth dn, WT yeast gro inh) | KCC2 sec1 inactive | KCC2 bumet counter 0.03 | KCC2 sec2 inactive | HEK counter1 0.022 | KCC2 ouabain inactive | HEK293 Tl flux2 0.017
CCc1ccc(S(=O)(=O)NCCc2cn3cccc(C)c3n2)s1	none (no result: Yeast life ext, BB579 growth dn)
Cc1ccc(C(=O)CSc2nnc(-c3ccccc3N)n2C)cc1	none
COC(=O)C1C(=O)C2=C(CC1C)NC(C)=C(C(=O)OC(C)C)C2c1ccc(C)o1 (stereo not drawn)	none (no result: KCC2 mod) | KCC2 sec1 inactive | KCC2 bumet counter inactive | KCC2 sec2 inactive | HEK counter1 inactive | KCC2 ouabain inactive | HEK293 Tl flux2 inactive
CCc1ccc(-n2c(SCC(=O)c3ccc4c(c3)NC(=O)CO4)nc3ccccc3c2=O)cc1	KCC2 mod 2.9 (no result: Yeast life ext, BB579 growth dn) | KCC2 sec1 inactive | KCC2 bumet counter 0.012 | KCC2 sec2 inactive | HEK counter1 0.0086 | KCC2 ouabain inconclusive | HEK293 Tl flux2 inactive
NC(N)=NCC(O)CN(c1ccccc1)c1ccccc1 (stereo not drawn)	none (no result: Yeast life ext, RAM network inh, BB579 growth dn, WT yeast gro inh)
COc1ccc(-n2c(CCc3ccccc3)nnc2SCC(=O)c2ccc(Cl)cc2)cc1	none
Fc1ccc(-n2nnc(-c3cccnc3)n2)cc1	none (no result: Yeast life ext, BB579 growth dn)
COc1cccc(-n2c([S-])c(C(=O)Nc3ccc(S(=O)(=O)N4CCOCC4)cc3)[n+]3cc(C(N)=O)ccc23)c1	none (no result: Yeast life ext, RAM network inh, BB579 growth dn, WT yeast gro inh)
O=C(CSc1nc2ccccc2n1CCc1ccccc1)NC1CCS(=O)(=O)C1 (stereo not drawn)	KCC2 mod 7.2 | KCC2 sec1 inactive | KCC2 bumet counter 0.021 | KCC2 sec2 inactive | HEK counter1 0.011 | KCC2 ouabain 0.028 | HEK293 Tl flux2 0.011
CCOc1ccc(-c2[nH]ncc2-c2csc(C)n2)c(O)c1	none
CCNc1c(N)c(=O)oc2ccccc12	none
Cc1ccc(C(=O)CSc2nnc(-c3ccco3)n2C)cc1	KCC2 mod -4.7 (no result: Yeast life ext, BB579 growth dn) | KCC2 sec1 0.0058 | KCC2 bumet counter inactive | KCC2 sec2 inactive | HEK counter1 inactive | KCC2 ouabain 0.015 | HEK293 Tl flux2 inactive
Cc1nc(NC(=O)c2ccco2)sc1C(=O)Nc1ccc(Br)cc1	KCC2 mod -5.3 | KCC2 sec1 inactive | KCC2 bumet counter inactive | KCC2 sec2 inconclusive | HEK counter1 inactive | KCC2 ouabain inactive | HEK293 Tl flux2 inactive
CCOc1ccc(OCC)c(-c2c(=O)n(OCc3ccc(C(C)(C)C)cc3)c3ccccc3[n+]2[O-])c1	none (no result: KCC2 mod)
O=C(Nc1nc2c(Br)cc(Br)cc2c(=O)s1)c1ccco1	KCC2 mod 17 (no result: Yeast life ext, RAM network inh, BB579 growth dn, WT yeast gro inh) | KCC2 sec1 0.027 | KCC2 bumet counter 0.03 | KCC2 sec2 inactive | HEK counter1 0.04 | KCC2 ouabain 0.032 | HEK293 Tl flux2 0.013
O=C1COc2ccc(C(=O)CSc3nc4ccccc4c(=O)n3-c3ccc(Cl)c(Cl)c3)cc2N1	KCC2 mod 2.5 (no result: Yeast life ext, BB579 growth dn) | KCC2 sec1 inconclusive | KCC2 bumet counter 0.019 | KCC2 sec2 inactive | HEK counter1 0.01 | KCC2 ouabain inactive | HEK293 Tl flux2 inconclusive
O=C(Nc1nnc(C2=COCCO2)o1)c1ccc(S(=O)(=O)N2CCCCC2)cc1	none (no result: Yeast life ext, BB579 growth dn)
O=C(O)CCn1c(SCc2ccccc2)nc2ccccc21	KCC2 mod -4.2 | KCC2 sec1 inactive | KCC2 bumet counter inactive | KCC2 sec2 inactive | HEK counter1 inactive | KCC2 ouabain 0.015 | HEK293 Tl flux2 inactive
O=C(/C=C/c1ccccc1)C1=C(O)C(=O)N(CCO)C1c1ccc2c(c1)OCO2 (stereo not drawn)	none (no result: Yeast life ext, BB579 growth dn)
Cn1c(SCC(=O)NCCN2C(=O)CSC2=O)nc2ccccc2c1=O	KCC2 mod 6.4 | KCC2 sec1 inactive | KCC2 bumet counter 0.013 | KCC2 sec2 inconclusive | HEK counter1 0.012 | KCC2 ouabain inactive | HEK293 Tl flux2 0.017
O=C(NNc1ccccc1Br)C(O)(c1cccc(C(F)(F)F)c1)c1cccc(C(F)(F)F)c1	none
Cc1cccc(NC(=S)NNC(=O)c2cc3c(s2)CCC(C)C3)c1C (stereo not drawn)	KCC2 mod 37 | KCC2 sec1 inactive | KCC2 bumet counter 0.08 | KCC2 sec2 0.061 | HEK counter1 0.064 | KCC2 ouabain 0.062 | HEK293 Tl flux2 0.059
CCSc1nnc(NC(=O)CSc2nnc(C)c(=O)n2N)s1	none (no result: Yeast life ext, BB579 growth dn)
COC(=O)c1ccc2c(=O)n(-c3ccccc3F)c(=S)[nH]c2c1	KCC2 mod 5.6 (no result: Yeast life ext, BB579 growth dn) | KCC2 sec1 inactive | KCC2 bumet counter 0.018 | KCC2 sec2 inactive | HEK counter1 0.012 | KCC2 ouabain 0.022 | HEK293 Tl flux2 0.013
O=[N+]([O-])c1ccccc1/C=C/C=N/n1c(-c2ccccc2)n[nH]c1=S	KCC2 mod 9.3, WT yeast gro inh 61 | KCC2 sec1 0.013 | KCC2 bumet counter 0.095 | KCC2 sec2 inactive | HEK counter1 0.011 | KCC2 ouabain 0.041 | HEK293 Tl flux2 0.012
Cc1nn(CCC(=O)NNC(=S)NCC(C)C)c(C)c1Br	none
Cc1cc(C)cc(OCc2ccc(C(=O)NN)o2)c1	none (no result: Yeast life ext, RAM network inh, BB579 growth dn, WT yeast gro inh)
O=c1c(O)c(-c2ccc3c(c2)OCO3)oc2ccccc12	none (no result: KCC2 mod) | KCC2 sec1 0.032 | KCC2 bumet counter 0.17 | KCC2 sec2 0.052 | HEK counter1 0.1 | KCC2 ouabain 0.1 | HEK293 Tl flux2 0.05
CCOc1[nH]n(-c2ccccc2)c(=O)c1C=Nc1ccc(F)cc1F	KCC2 mod 4.1 (no result: Yeast life ext, BB579 growth dn) | KCC2 sec1 inactive | KCC2 bumet counter 0.01 | KCC2 sec2 inactive | HEK counter1 0.01 | KCC2 ouabain inconclusive | HEK293 Tl flux2 inconclusive
